Measured values reported in article PMC12709667 (Journal of Clinical Pharmacology, 2025).

Legend:
UGT1A1 [1] = biological target: T1, UGT1A1 (Homo sapiens, UniProt P22309); experiment: DDI perpetrator study: dolutegravir probe; assay type: in vivo; details: miricorilant 400 mg once daily as perpetrator
T1 sequence (P22309 26-533): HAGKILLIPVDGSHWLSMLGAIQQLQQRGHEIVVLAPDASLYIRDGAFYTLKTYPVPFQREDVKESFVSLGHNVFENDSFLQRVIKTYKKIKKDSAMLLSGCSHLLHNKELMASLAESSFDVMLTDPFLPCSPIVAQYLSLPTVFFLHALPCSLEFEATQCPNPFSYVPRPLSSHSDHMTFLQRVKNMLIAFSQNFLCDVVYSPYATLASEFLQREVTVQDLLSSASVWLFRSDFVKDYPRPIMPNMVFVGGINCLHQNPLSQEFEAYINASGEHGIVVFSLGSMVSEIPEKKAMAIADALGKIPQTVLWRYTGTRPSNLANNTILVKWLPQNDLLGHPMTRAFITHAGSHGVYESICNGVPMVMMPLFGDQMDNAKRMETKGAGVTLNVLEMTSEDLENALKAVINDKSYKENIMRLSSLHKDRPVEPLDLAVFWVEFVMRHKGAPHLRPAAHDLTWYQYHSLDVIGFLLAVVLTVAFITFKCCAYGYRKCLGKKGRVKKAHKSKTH

CYP1A2 = assay type: in vitro ADME, human; details: up to 10 µM, three donors
CYP2C8 [2] = biological target: T2, CYP2C8 (Homo sapiens, UniProt P10632); experiment: DDI perpetrator study: repaglinide probe; assay type: in vivo; details: miricorilant 400 mg once daily as perpetrator
T2 sequence (P10632 1-490): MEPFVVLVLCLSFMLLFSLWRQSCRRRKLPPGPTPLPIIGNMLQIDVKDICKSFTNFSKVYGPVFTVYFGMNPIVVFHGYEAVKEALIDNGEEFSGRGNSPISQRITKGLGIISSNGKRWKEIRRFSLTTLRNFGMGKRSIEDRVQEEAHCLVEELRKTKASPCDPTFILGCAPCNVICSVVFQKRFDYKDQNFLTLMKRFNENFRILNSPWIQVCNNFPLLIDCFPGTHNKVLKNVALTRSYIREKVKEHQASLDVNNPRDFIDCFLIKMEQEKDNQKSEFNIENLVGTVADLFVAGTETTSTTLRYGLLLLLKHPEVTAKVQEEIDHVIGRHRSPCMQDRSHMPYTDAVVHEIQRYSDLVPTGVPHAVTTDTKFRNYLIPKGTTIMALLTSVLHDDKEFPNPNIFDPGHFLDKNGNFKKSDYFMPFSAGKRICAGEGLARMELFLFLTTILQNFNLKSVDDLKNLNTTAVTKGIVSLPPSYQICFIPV

BCRP = biological target: T3, BCRP (Homo sapiens, UniProt Q9UNQ0); experiment: Transporter substrate assessment; assay type: in vitro ADME
T3 sequence (Q9UNQ0 1-655): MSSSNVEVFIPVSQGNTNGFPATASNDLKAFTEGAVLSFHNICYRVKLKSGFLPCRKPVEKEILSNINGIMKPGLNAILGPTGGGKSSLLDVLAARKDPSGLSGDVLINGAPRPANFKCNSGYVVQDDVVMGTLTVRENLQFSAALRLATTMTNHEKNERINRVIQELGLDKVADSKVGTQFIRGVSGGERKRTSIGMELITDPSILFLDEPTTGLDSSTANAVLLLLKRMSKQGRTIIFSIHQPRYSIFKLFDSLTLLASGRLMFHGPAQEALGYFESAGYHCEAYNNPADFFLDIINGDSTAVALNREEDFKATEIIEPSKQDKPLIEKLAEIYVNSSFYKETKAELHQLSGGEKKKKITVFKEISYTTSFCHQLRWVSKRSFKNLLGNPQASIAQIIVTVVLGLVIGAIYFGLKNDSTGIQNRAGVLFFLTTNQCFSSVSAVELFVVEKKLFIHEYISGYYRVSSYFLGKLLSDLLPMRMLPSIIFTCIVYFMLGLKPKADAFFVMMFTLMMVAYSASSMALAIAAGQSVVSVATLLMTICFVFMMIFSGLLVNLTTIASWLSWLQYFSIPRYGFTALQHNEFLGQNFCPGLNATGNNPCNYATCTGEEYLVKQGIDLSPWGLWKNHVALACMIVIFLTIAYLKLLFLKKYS

[3] = In vitro blood/plasma partitioning; assay type: in vitro ADME; details: human, whole blood
In short: (§1)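 Test compound was added to rat, monkey or human whole blood and incubated, then centrifuged to obtain plasma. The plasma concentration was measured by LC-MS. It was compared with the concentration in directly spiked plasma of the same species.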

CYP3A4 [4] = details: miricorilant 400 mg once daily as perpetrator
UGT1A1 [5] = biological target: T1, UGT1A1; experiment: Phase 2 enzyme inhibition; assay type: in vitro ADME
CYP2B6 = assay type: in vitro ADME, human; details: up to 10 µM, three donors
MDR1/P-gp = MDR1/P-gp (Homo sapiens, UniProt P08183); experiment: Transporter substrate assessment; assay type: in vitro ADME
fatty liver disease = details: cited from earlier work
CYP3A4 [6] = assay type: in vitro ADME, human; details: up to 10 µM
[7] = In vitro blood/plasma partitioning; assay type: in vitro ADME; details: rat, whole blood
In short: as §1

CYP2C9 [8] = biological target: T4, CYP2C9 (Homo sapiens, UniProt P11712); experiment: Cytochrome P450 inhibition; assay type: in vitro ADME
CYP2C9 [9] = biological target: T4, CYP2C9; experiment: DDI perpetrator study: tolbutamide probe; assay type: in vivo; details: miricorilant 400 mg once daily as perpetrator
[10] = Animal and human ADME studies, summary of excretion; assay type: in vivo; details: animal and human ADME studies (Abstract)
[11] = First-in-human study, single ascending dose; assay type: in vivo
28-day toxicology study = assay type: in vivo, monkey; details: monkeys
CYP2C8 [12] = biological target: T2, CYP2C8; experiment: Cytochrome P450 inhibition; assay type: in vitro ADME

T4 sequence (P11712 whole entry): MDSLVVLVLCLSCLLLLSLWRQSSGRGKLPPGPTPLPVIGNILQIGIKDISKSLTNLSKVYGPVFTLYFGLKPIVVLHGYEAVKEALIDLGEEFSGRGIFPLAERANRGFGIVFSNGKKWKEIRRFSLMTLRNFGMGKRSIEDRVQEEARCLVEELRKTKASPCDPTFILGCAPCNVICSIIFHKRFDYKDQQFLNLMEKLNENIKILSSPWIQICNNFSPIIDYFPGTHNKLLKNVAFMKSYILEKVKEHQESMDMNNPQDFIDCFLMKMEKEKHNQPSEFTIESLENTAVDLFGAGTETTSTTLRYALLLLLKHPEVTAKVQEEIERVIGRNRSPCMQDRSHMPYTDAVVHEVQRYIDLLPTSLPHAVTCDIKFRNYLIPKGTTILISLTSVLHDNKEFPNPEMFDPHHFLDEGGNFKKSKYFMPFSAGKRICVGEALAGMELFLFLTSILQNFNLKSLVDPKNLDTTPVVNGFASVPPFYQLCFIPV
MDR1/P-gp, sequence (P08183 whole entry): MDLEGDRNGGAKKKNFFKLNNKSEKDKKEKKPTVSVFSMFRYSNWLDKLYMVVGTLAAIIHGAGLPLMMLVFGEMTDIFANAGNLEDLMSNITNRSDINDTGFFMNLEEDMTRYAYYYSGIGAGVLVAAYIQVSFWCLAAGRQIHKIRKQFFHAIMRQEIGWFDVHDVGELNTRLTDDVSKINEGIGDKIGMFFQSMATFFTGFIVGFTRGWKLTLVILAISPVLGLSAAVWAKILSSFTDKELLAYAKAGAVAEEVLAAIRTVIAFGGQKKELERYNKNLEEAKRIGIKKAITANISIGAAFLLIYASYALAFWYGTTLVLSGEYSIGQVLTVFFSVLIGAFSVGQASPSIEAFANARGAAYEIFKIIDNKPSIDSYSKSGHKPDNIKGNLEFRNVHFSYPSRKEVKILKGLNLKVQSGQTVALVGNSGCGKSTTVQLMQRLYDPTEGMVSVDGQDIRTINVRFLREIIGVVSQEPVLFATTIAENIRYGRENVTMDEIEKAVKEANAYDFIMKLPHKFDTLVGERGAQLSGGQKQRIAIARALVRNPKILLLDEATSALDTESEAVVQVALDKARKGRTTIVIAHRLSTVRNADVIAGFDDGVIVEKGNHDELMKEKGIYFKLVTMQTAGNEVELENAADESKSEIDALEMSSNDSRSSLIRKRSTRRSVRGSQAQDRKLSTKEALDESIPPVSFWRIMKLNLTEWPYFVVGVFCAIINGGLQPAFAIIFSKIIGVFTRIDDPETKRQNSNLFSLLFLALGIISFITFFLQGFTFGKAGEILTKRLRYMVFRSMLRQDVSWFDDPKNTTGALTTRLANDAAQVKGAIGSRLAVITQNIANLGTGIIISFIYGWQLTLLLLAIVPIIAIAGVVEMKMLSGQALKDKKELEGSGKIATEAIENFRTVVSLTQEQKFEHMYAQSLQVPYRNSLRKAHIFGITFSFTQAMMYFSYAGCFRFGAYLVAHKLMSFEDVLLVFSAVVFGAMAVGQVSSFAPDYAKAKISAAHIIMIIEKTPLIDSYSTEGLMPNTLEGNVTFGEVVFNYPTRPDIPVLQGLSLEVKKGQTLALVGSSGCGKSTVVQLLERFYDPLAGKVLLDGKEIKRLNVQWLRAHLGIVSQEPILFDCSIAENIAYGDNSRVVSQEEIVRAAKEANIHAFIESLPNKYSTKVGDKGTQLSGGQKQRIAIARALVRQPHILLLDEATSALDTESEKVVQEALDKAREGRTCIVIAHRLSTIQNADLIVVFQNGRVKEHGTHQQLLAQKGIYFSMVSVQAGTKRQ

Q: With `O=c1[nH]c(=O)c(Cc2cccc(C(F)(F)F)c2)c([C@H]2CC[C@H](c3ccccc3)CC2)[nH]1` [miricorilant] as the molecule, how does the “clinical inhibition of UGT1A1” value (UGT1A1 [1]) read?
A: does not inhibit

Q: What about the “induction of CYP1A2” value (CYP1A2) of the same molecule?
A: no induction

Q: What about the “clinical inhibition of CYP2C8” value (CYP2C8 [2]) of the same molecule?
A: strong inhibitor

Q: What about the “Substrate of BCRP” value (BCRP) of the same molecule?
A: not a substrate

Q: And the blood plasma ratio [3]?
A: 1.14

Q: And the “clinical inhibition of CYP3A4” value (CYP3A4 [4])?
A: does not inhibit

Q: And the IC50 (UGT1A1 [5])?
A: 1.4 µM

Q: What about the “induction of CYP2B6” value (CYP2B6) of the same molecule?
A: no induction

Q: What about the “Substrate of MDR1/P-gp” value (MDR1/P-gp) of the same molecule?
A: not a substrate

Q: And the “efficacy in mouse models of fatty liver disease” value (fatty liver disease)?
A: shown efficacy

Q: What about the “highest observed CYP3A4 induction” value (CYP3A4 [6]; one of three donors, concentration-dependent) of the same molecule?
A: 6.5 fold

Q: And the CYP3A4 induction (CYP3A4 [6]; two of three donors)?
A: no indication of CYP3A4 induction

Q: What about the blood plasma ratio [7] of the same molecule?
A: 0.84

Q: What about the IC50 (CYP2C9 [8]) of the same molecule?
A: 7.7 µM

Q: And the “time dependence of CYP2C9 inhibition” value (CYP2C9 [8])?
A: not time dependent

Q: What about the “clinical inhibition of CYP2C9” value (CYP2C9 [9]) of the same molecule?
A: does not inhibit

Q: And the “total radioactivity recovered in urine” value [10]?
A: < 5%

Q: And the “increase in AUC0‐last, fed versus fasted” value ([11]; 900 mg SDD suspension)?
A: approximately 3.34 fold

Q: And the “increase in Cmax, fed versus fasted” value ([11]; 900 mg SDD suspension)?
A: approximately 2.45 fold

Q: What about the “increase in AUC on administration with food” value ([11]; Discussion, dose and formulation not stated) of the same molecule?
A: 2.3 fold

Q: And the half-life ([11]; human, plasma, oral, half‐life, single doses, healthy subjects)?
A: ~20 h

Q: And the “adverse effects in 28‐day toxicology study” value (28-day toxicology study)?
A: No adverse effects

Q: And the IC50 (CYP2C8 [12])?
A: 7.5 µM

Q: And the “time dependence of CYP2C8 inhibition” value (CYP2C8 [12])?
A: not time dependent
